The values that follow come from ChEMBL document CHEMBL4270600, “Pyrazinyl ureas revisited: 1-(3-(Benzyloxy)pyrazin-2-yl)-3-(3,4-dichlorophenyl)urea, a new blocker of Aβ-induced mPTP opening for Alzheimer's disease” (Eur J Med Chem, 2018).

In data set [1] the target is Peptidyl-prolyl cis-trans isomerase F, mitochondrial (Mus musculus) (UniProt Q99KR7). The data set is described as follows: Blockade of amyloid beta (1 to 42)-induced cypD-mediated mPTP opening in mouse HT22 cells assessed as green to red fluorescence ratio at 5 uM preincubated for 10 mins followed by amyloid beta (1 to 42) addition measured at 1 hr time interval for 3 hrs by JC-1 staining based fluorescence assay (reference value: 100%). It counts as cell-based. The essentials:
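HT-22 mouse hippocampal cells were grown in DMEM with 10% FBS and seeded at 30,000/well the day before. They were loaded with 7.5 μM JC-1 (final) in phenol red-free Opti-MEM for 1 h 15 min at 37 °C, then PBS-washed. Test agent at 5 μM in Opti-MEM was added for 10 min at 37 °C, then 5 μM Aβ1–42 solution. Red (ex 530/em 580) and green (ex 485/em 530) fluorescence was read hourly for 3 h. The green/red ratio was expressed as percent change normalized to vehicle control (100%), from duplicate averages.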

Data set [2] has as its system HT-22. The data set is described as follows: Induction of mitochondrial energy production impairment in mouse HT22 cells assessed as ATP production at 5 uM after 7 hrs by luciferase reporter gene assay relative to control. It counts as cell-based. The conditions noted are these: ht-22, 7 h. An outline of the steps:
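HT-22 cells were seeded at 10,000/well the day before. Test agent was added as a 10 μM solution (25 μL) without Aβ and incubated 7 h at 37 °C. Cells were PBS-washed and lysed in 1% Triton X-100/TBST, and protein was measured by BCA. Equal lysate amounts were assayed for ATP by luciferase kit. Levels were expressed relative to vehicle control, from duplicate averages.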
(Reporter assays use an easily measured gene product as a stand-in for the process of interest.)

Data set [3] deals with HT-22. The data set is described as follows: Neuroprotection against amyloid beta (1 to 42)-induced deterioration of mitochondrial ATP production in mouse HT22 cells assessed as ATP recovery at 5 uM preincubated for 10 mins followed by amyloid beta (1 to 42) addition and measured after 7 hrs by luciferase reporter gene assay relative to control. It counts as functional. The essentials:
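HT-22 cells were seeded at 10,000/well the day before. Test agent was added as a 10 μM solution (25 μL) for 10 min at 37 °C, then 25 μL of 10 μM Aβ1–42 solution, followed by 7 h at 37 °C. Lysates (1% Triton X-100/TBST) were equalized by BCA protein and assayed for ATP with a luciferase kit. Vehicle control was subtracted, and percent recovery was calculated against Aβ-treated vehicle control, from duplicate averages.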

Data set [4] is described as follows: Cytotoxicity against mouse HT22 cells assessed as cell viability at 5 uM after 24 hrs by MTT assay relative to control. Type of data set: cell-based, HT-22. The conditions noted are these: read-out: Activity. The essentials: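 HT-22 cells were seeded at 5000/well and treated with 5 μM test agent for 24 h at 37 °C. MTT was added for 2 h at 37 °C. Formazan was dissolved in 10% Triton X-100 in isopropanol with 0.1 M HCl for 1 h at room temperature. Absorbance was read at 570 nm, vehicle control subtracted, and viability expressed as percent of control, from duplicate averages.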
In general terms: Tetrazolium assays rely on reduction of a dye to a coloured formazan, in cell work by metabolically active cells.

The target in data set [5] is Voltage-gated inwardly rectifying potassium channel KCNH2 (Homo sapiens, UniProt Q12809). The data set is described as follows: Displacement of [3H]-astemizole from human ERG expressed in HEK293 cell membranes after 1 hr by microbeta counting method. The essentials:
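Radioligand binding used 2.5 µg HEK-293 membranes expressing human ERG in 50 mM Hepes pH 7.4, 60 mM KCl, 0.1% BSA, with 4 nM [³H]astemizole. Incubation was 1 h at room temperature, followed by filtration through PEI-presoaked filtermat and scintillation counting. Non-specific binding was defined with 0.1 µM astemizole. Each competitor was tested at 5–6 concentrations in duplicate tubes, with isotherms from two assays.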
(In general: Displacement assays read how much labelled ligand stays bound in the presence of the test substance.)

Peptidyl-prolyl cis-trans isomerase F, mitochondrial (Mus musculus), sequence (Q99KR7 whole entry): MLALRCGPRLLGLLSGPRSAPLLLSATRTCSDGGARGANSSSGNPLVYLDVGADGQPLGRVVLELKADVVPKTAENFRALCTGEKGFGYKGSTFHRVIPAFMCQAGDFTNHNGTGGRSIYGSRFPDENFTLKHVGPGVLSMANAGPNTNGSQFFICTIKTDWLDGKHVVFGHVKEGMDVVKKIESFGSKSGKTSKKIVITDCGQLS
Voltage-gated inwardly rectifying potassium channel KCNH2, sequence (Q12809 whole entry): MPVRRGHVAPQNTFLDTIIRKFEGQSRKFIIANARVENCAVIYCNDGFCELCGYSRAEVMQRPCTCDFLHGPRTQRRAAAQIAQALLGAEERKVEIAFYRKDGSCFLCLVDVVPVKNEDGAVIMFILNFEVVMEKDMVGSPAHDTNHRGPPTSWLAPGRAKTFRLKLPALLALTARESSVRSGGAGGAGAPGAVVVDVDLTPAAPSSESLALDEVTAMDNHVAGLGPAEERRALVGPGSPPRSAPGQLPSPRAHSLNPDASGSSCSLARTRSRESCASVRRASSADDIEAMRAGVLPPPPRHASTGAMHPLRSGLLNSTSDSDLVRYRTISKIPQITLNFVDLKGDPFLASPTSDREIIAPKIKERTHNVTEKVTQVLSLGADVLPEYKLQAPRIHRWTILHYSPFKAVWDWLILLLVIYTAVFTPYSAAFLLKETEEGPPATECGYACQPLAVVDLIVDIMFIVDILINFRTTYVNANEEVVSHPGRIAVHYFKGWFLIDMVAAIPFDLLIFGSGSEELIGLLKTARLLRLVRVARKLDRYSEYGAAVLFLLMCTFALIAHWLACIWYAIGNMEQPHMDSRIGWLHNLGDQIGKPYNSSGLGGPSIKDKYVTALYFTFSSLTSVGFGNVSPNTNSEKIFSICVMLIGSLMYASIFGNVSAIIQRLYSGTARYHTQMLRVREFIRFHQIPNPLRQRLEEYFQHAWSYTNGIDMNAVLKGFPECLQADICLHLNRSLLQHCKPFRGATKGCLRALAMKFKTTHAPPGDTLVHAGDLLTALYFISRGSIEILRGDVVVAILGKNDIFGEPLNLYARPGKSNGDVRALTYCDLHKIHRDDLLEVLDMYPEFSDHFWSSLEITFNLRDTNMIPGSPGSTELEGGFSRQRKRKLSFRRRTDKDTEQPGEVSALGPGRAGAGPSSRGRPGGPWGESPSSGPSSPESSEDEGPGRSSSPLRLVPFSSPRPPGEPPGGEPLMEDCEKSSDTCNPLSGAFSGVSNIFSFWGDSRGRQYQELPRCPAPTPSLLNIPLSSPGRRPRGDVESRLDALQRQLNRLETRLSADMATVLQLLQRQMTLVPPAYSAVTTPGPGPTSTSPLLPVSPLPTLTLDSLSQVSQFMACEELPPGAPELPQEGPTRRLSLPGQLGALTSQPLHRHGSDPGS

In the case of `CC(C)(C)CC(C)(C)NC(=O)Nc1nccnc1OCc1ccccc1`, in data set [1], the Ratio was found to be 25%. For the same compound, the Activity with HT-22 [2] is 86%; in the data set on HT-22 [3], -59%.
For the compound `O=C(NCCCl)Nc1nccnc1OCc1cccc(Cl)c1`, the Ratio in data set [1] is 73%.
The same measure, in the same setting: the same measure for `CC(C)(C)NC(=O)Nc1nccnc1OCc1cccc(F)c1`: 55%.
Take `O=C(Nc1cccc(Cl)c1)Nc1nccnc1OCc1cccc(Cl)c1`: in data set [1], the Ratio worked out at 29%. For the same compound, the results for the Activity in the data set on HT-22 [2] and in the data set on HT-22 [3] were 85.4% and -3.5%, respectively.
Regarding `CN1CCN(CCNC(=O)Nc2nccnc2OCc2ccccc2Cl)CC1`, the Ratio in data set [1] amounted to 34%.
As to `CC(C)(C)CC(C)(C)NC(=O)Nc1nccnc1OCc1cccc(F)c1`, in data set [1], the Ratio amounted to 29%. Also, the Activity in the data set on HT-22 [2] stood at 98.9%; in the data set on HT-22 [3], 32.9%.
For `CN1CCN(CCNC(=O)Nc2nccnc2OCc2ccccc2)CC1`, in that order: 43%, 97.2% and 0.7%.
For the compound `CCNC(=O)Nc1nccnc1OCc1cccc(Cl)c1`, the Ratio in data set [1] is 60%.
For the compound `O=C(NCc1ccccc1)Nc1nccnc1OCc1ccccc1Cl`, in data set [1], the Ratio came to 33%. In addition, the values for the Activity in the data set with HT-22 [2] and in the data set with HT-22 [3] were 96.9% and 71.3%, respectively. Moreover, the viability at 24 h, 5 µM in data set [4] was determined as 84.8%.
Take `O=C(NCCCl)Nc1nccnc1OCc1ccccc1Cl`: the Ratio in data set [1] amounted to 72%.
For `O=C(NCCN1CCNCC1)Nc1nccnc1OCc1ccccc1Cl`, the Ratio in data set [1] is 37%. Further, the Activity in the data set with HT-22 [2] came out at 70%.
Taken in the same sequence, the figures for `CC(C)(C)NC(=O)Nc1nccnc1OCc1ccccc1Cl` were 28% and 55.3%.
As to `O=C(Nc1ccccc1)Nc1nccnc1OCc1cccc(Cl)c1`, the Ratio in data set [1] was 59%.
In the case of `NC(=O)CN1CCCC1=O` [PIRACETAM], the Activity in the data set on HT-22 [2] stood at 88%; in the data set on HT-22 [3], 127%.
For `O=C(Nc1ccccc1)Nc1nccnc1OCc1ccccc1Cl`, the Ratio in data set [1] was determined as 39%. Moreover, the Activity with HT-22 [2] stood at 66.9%.
Take `CC(C)(C)NC(=O)Nc1nccnc1OCc1ccccc1`: the Ratio in data set [1] worked out at 51%.
For the compound `O=C(Nc1ccccc1)Nc1nccnc1OCc1cccc(F)c1`, in data set [1], the Ratio is 30%.
`CN1CCN(CCNC(=O)Nc2nccnc2OCc2cccc(Cl)c2)CC1`: in data set [1], the Ratio is 34%. Besides, the Activity with HT-22 [2] is recorded as 96.1%; in the data set on HT-22 [3], 17.7%.
For `CC(C)(C)CC(C)(C)NC(=O)Nc1nccnc1OCc1ccc(Cl)cc1`, in that order: 35%, 85.7% and -1.7%.
Regarding `O=C(Nc1nccnc1OCc1ccc(Cl)cc1)Nc1cccc2ccccc12`, the Ratio in data set [1] was determined as 60%.
For the compound `O=C(Nc1ccc(Cl)c(Cl)c1)Nc1nccnc1OCc1ccccc1`, in data set [1], the Ratio worked out at 29%. Moreover, the Activity in the data set on HT-22 [2] turned out to be 148.6%; in the data set on HT-22 [3], 71.2%. Further, the viability at 24 h, 5 µM in data set [4] was 139%. Also, the IC50 (commonly the concentration needed to halve the response being measured) in data set [5] came out at 11.3 µM.
On to `CC(C)(C)CC(C)(C)NC(=O)Nc1nccnc1OCc1ccccc1Cl`, for which the Ratio in data set [1] was 59%.
Same read-out and setting: the figure for `O=C(Nc1cccc(F)c1)Nc1nccnc1OCc1cccc(Cl)c1` is 50%.
As for `O=C(Nc1nccnc1OCc1ccccc1)NC1CCCCCC1`, the Ratio in data set [1] was determined as 33%. Also, the Activity in the data set on HT-22 [2] came to 103.4%; with HT-22 [3] it was 45.7%. Also, the viability at 24 h, 5 µM in data set [4] turned out to be 59%.
Turning to `CC(C)(C)CC(C)(C)NC(=O)Nc1nccnc1OCc1ccc(F)cc1`, in data set [1], the Ratio was determined as 17%.
On the same count and under the same terms, the figure for `O=C(Nc1cccc(Cl)c1)Nc1nccnc1OCc1cccc(F)c1` is 39%.
On the same count and under the same terms, the same measure for `O=C(Nc1cccc(Cl)c1)Nc1nccnc1OCc1ccccc1Cl`: 55%; for `O=C(Nc1ccccc1)Nc1nccnc1OCc1ccccc1`: 44%; for `O=C(NCCCl)Nc1nccnc1OCc1ccccc1`: 53%.
